# Source: PubChem BioAssay (The Scripps Research Institute Molecular Screening Center)
# An excerpt weighted towards active compounds, which were near 1.4% of everything screened.
# MsrA act: bovine MsrA enzyme activators, primary screen, biochemical, absorbance, HTS; activation, % at 10.6 µM; Methionine sulfoxide reductase A (Bos taurus); purified bovine MsrA, absorbance read-out; 360,000 tested, 0.3% active; AID 602163, 2012; in the data active means activation above about 7.5%;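 further: 0% = vehicle and 100% = reference activator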
# MsrA inh: bovine MsrA enzyme inhibitors, primary screen, biochemical, absorbance, HTS; purified bovine MsrA, absorbance read-out; inhibition, % at 15.5 µM; 360,000 tested, 0.75% active;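 further: 0% = vehicle wells with enzyme and 100% = reference inhibitor wells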
# ARFGAP1 inh: inhibitors of rat ARFGAP1 GAP activity, primary screen, biochemical, fluorescence polarization, GDP tracer. ADP-ribosylation factor GTPase-activating protein 1 (Rattus norvegicus), Q62848. inhibition, % at 16.5 µM. AID 651572, 2012. Arfgap1-stimulated ARF1 GTP hydrolysis, GDP FP detection. 360,000 tested, 0.26% active;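 active means inhibition above a per-plate limit, mean inhibition of low control wells plus 3 SD, cut at about 25% in these data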;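 further: 0% = DMSO wells with enzyme and 100% = wells lacking Arfgap1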
# Target sequence (Q62848 1-136 limits assumed): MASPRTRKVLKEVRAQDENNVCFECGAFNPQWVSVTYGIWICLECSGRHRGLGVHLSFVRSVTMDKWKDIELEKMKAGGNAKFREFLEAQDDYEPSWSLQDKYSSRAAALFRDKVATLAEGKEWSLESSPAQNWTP
#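 Assay system: purified rat His6-Arfgap1 residues 1-136 (GAP domain); Reagent: human Δ17 ARF1 bound to GTP; Dosing: 16.5 µM single point, 1.26% DMSO; Times: GTP hydrolysis reaction 2 h at 25 °C; Signal: FP, GDP Alexa 633 tracer displaced from anti-GDP antibody, 620/688 nm; Measure: % inhibition from polarization.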
# ASAP1 inh: inhibitors of human ASAP1 ArfGAP activity, primary screen, biochemical, fluorescence polarization | AID 624377, 2012 | 360,000 tested, 0.19% active | Arf-GAP with SH3 domain, ANK repeat and PH domain-containing protein 1 (Homo sapiens), … | ASAP1-stimulated ARF1 GTP hydrolysis, GDP FP detection | inhibition, % at 16.5 µM; in the data active means inhibition above about 25%;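 further: 0% = vehicle with enzyme and substrate and 100% = no enzyme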
# Target sequence (Q9ULH1 325-724 limits assumed): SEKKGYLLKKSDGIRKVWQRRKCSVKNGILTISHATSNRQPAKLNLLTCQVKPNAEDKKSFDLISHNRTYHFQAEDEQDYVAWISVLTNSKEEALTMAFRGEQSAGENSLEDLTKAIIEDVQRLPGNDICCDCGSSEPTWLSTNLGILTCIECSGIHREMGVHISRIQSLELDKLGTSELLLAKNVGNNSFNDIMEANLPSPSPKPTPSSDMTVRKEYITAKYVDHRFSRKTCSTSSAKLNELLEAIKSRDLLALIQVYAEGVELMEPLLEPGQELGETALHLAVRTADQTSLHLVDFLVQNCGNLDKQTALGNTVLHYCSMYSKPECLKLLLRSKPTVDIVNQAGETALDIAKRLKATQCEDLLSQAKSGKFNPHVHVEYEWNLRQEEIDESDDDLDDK
# ARFGAP1 confirm: ARFGAP1 inhibitor hit confirmation, biochemical, fluorescence polarization, triplicate. AID 651608, 2012. ARFGAP1-stimulated ARF1 GTP hydrolysis, GDP tracer FP. inhibition, % at 16.5 µM. 890 tested, 30% active. shares compounds with ARFGAP1 inh;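 active means average inhibition over triplicates above the hit cutoff set in the earlier primary screen, cut at about 25% in these data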;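 further: 0% = Arfgap1 plus ARF1-GTP with DMSO and 100% = wells lacking Arfgap1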
# MsrA inh confirm: bovine MsrA inhibitors, retest, confirmation, biochemical, absorbance, HTS | shares compounds with MsrA inh | purified bovine MsrA, absorbance read-out | inhibition, % at 15.5 µM | 2,300 tested, 41% active | AID 651822, 2012;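 further: coupled to thioredoxin reductase with NADPH and selenocystamine and DMSO as substrate; 0% = vehicle only and 100% = full effect of reference inhibitor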
# * marks the source's active call; other numbers are inactive results; . = no result shown. Unless noted, no stated cut-off is given here; in the data, active means inhibition above about 4.5%; inactive means the rest.
SMILES,MsrA act,MsrA inh,ARFGAP1 inh,ASAP1 inh,ARFGAP1 confirm,others
COc1ccc(-c2cc(NC=O)c3ncc(-c4cccc(C(=O)NCCN(C)C)c4)n3c2)cc1,-0.2,11.4*,27.4*,8.3,26.6*,MsrA inh confirm=0.6
Cc1nn(C)c(Cl)c1/C=N/OC(=O)c1ccccc1,-1.9,0.3,31.8*,-6.3,-4.1,
Cn1cccc1/C=N/NC(=O)c1cccnc1,-4.0,3.0,-3.7,-1.2,.,
CC1CCCN(C(=O)Cn2nnc(-c3cccnc3)n2)C1 (configuration not stated),-13.8,-0.5,26.3*,-6.2,8.2,
N#Cc1ccc(Nc2nc(-c3ccccc3)cs2)cc1,-4.1,-0.6,30.3*,0.1,14.3,
COc1ccc(-c2cc(-c3ccc(Cl)cc3)c(C#N)c(SCC(=O)O)n2)cc1,-3.1,0.1,-42.1,11.7,.,
C[C@@H]1CN([C@@H](C)CO)C(=O)CCCn2nncc2CO[C@@H]1CN(C)S(=O)(=O)c1ccc(Oc2ccccc2)nc1,-2.2,-0.5,3.9,7.0,.,
O=C(N/N=C/c1ccco1)c1cc(C2CC2)[nH]n1,-3.4,0.7,9.6,-9.8,.,
C/C(=N\NC(=S)NCc1ccccc1)c1cccs1,-0.6,1.3,30.2*,-16.9,1.5,
CCOc1ccc(/C=N/NC(=O)c2cc3c(OC)cc(OC)cc3[nH]2)cc1OC,-4.1,3.0,26.3*,18.0,47.3*,
COc1ccc(N2CCC(CNC(=S)Nc3ccc(C)cc3C)C2)cc1 (configuration not stated),0.0,0.1,-4.5,-16.6,.,
CCOC(=O)C1CCCN(CCC(=O)Nc2ccccc2C)C1 (configuration not stated),-1.8,1.1,25.8*,6.8,-5.8,
COc1ccc(CCN2C(=O)CSC2=Nc2ccc(C(C)C)cc2)cc1OC,2.4,0.1,-7.2,14.7,.,
CCCCOc1cccc(C2/C(=C(\O)c3ccc4c(c3)OCCO4)C(=O)C(=O)N2CCN2CCOCC2)c1 (configuration not stated),-4.5,1.0,-1.4,-3.0,.,
O=C(CCCc1ccccc1)N=C1SC2CS(=O)(=O)CC2N1c1ccccc1F (configuration not stated),-3.0,0.7,28.6*,9.2,-0.1,
COc1cccc(-c2nc(CS(=O)(=O)CC(=O)Nc3cccc(C(C)=O)c3)c(C)o2)c1,-1.3,1.6,3.8,-4.4,.,
CCOc1ccccc1C1CC(=O)Nc2c1c(=O)n(C)c(=O)n2C (configuration not stated),-1.7,0.0,-2.5,-6.3,.,
CC(=O)Nc1ccc(S(=O)(=O)NCCC(=O)NNC(=O)c2ccccc2O)cc1,-3.4,-0.4,-1.3,-4.3,.,
COc1ccc(NC(=O)CSc2nc3sc4c(c3c(=O)n2-c2ccc(OC)cc2)CCN(C)C4)cc1,-1.4,3.0,19.6,11.9,.,
CC(=O)Nc1ccc(N2C(=O)CC(N3CCSCC3)C2=O)cc1 (configuration not stated),-10.2,-1.6,25.4*,-1.0,2.0,
CC(=O)c1ccc2oc3ccccc3c(=O)c2c1,-1.7,-0.1,-5.5,7.9,.,
C/C(=N\NC(=S)NCc1ccccc1)c1ccc(Cl)s1,-1.4,0.6,7.3,-4.7,.,
COc1cc2oc(-c3ccc(O)cc3)cc(=O)c2c(O)c1OC,-4.6,3.7,36.2*,8.5,7.7,
O=C(CSc1ncnc2c1oc1ccccc12)Nc1cccc(Cl)c1,-0.2,-0.2,-3.6,4.2,.,
COC(=O)c1sc(=S)n(-c2ccccc2OC)c1N,-1.2,2.1,10.4,-2.4,.,
SMILES,MsrA act,MsrA inh,ARFGAP1 inh,ASAP1 inh,ARFGAP1 confirm,others
CCC(=O)N1CCN=C1SCc1ccccc1Cl,-11.3,-1.5,28.6*,3.2,3.2,
COC(=O)[C@]1(Cc2ccccc2)N[C@H](CN(C)S(=O)(=O)c2ccc(-c3ccccc3)cc2)[C@@H]2C(=O)N(C)C(=O)[C@@H]21,-2.9,1.2,-14.0,1.4,.,
O=C(Nc1ccc(C(=O)O)cc1)/C(=C/c1ccc2c(c1)OCO2)NC(=O)c1cccc(Br)c1,-11.7,4.1,-6.9,0.5,.,
COc1ccc(N2CCN(c3nccs3)CC2)cc1,-3.0,-0.4,-15.8,-5.6,.,
Cc1[nH][nH]c(=O)c1N=Nc1ccccc1Cl,-2.6,3.8,0.4,9.3,.,
COc1ccc(S(=O)(=O)N2CCN(Cc3cc(OC)c(OC)cc3OC)CC2)cc1,-2.6,0.5,27.2*,13.0,-11.1,
FC(F)Oc1ccc(NC(=S)NC23CC4CC(CC(C4)C2)C3)cc1,-2.3,-0.3,25.3*,-3.8,8.4,
COC(=O)c1ccc(N2CCN(C)CC2)c(NC(=O)COc2ccccc2Cl)c1,0.0,-0.4,27.4*,3.5,2.3,
Cc1ccc(N2C(=O)CC(N3CCN(c4ccc(F)cc4)CC3)C2=O)c(C)c1 (configuration not stated),0.8,-1.0,-5.1,0.7,.,
O=C1c2ccccc2C(=O)N1CCCc1c[nH]c2ccc(Cl)cc12,-5.4,0.9,32.9*,1.9,15.2,
Cc1ccc(C(=O)Nc2ccc3c(c2)C(=O)NC3=O)cc1,-6.1,0.3,25.2*,13.2,-3.2,
CCCC(=O)Nc1ccc(C=C(C(C)=O)C(C)=O)cc1,-3.5,0.0,-3.3,11.0,.,
Cc1nc(NCc2ccc(S(N)(=O)=O)cc2)c2c(C)c(C)sc2n1,-1.2,0.5,44.4*,22.0,32.1*,
CC(C)(C)NC(=O)CN1CCN(C(=O)CCl)CC1,-2.2,-0.7,24.8*,-1.3,-1.1,
CC(=O)N1CCN=C1SCc1ccccc1Cl,-1.4,-0.7,-6.2,-3.6,.,
COC(=O)c1nnn(-c2cccc(Cl)c2)c1C(=O)OC,-3.5,0.8,25.4*,-1.2,4.5,
CC1CCCCN1S(=O)(=O)Cc1ccccc1Cl (configuration not stated),-1.6,-0.6,-0.3,-4.3,.,
O=C(Cc1ccccc1)NC1(O)C(=O)c2ccccc2C1=O,-2.2,-1.0,27.3*,13.7,9.3,
CC(C)NC(=O)Cn1c(SCC(=O)N2c3ccccc3CC2C)nc2ccccc21 (configuration not stated),-7.3,0.1,30.7*,1.0,1.2,
Oc1ccc(/C=N/Nc2cccc3cccnc23)c(O)c1,-1.9,3.9,50.6*,3.2,16.0,
CN(C)C(=O)c1ccc(NC(=O)c2cc(-c3ccco3)nc3ccccc23)cc1,-4.3,1.9,-3.2,-8.8,.,
O=C(CCS(=O)(=O)c1ccccc1)Nc1ccc(Cl)cn1,-3.3,-1.4,-2.8,9.6,.,
